Results taken from ChEMBL document CHEMBL1122791, “Inhibition of arabinose 5-phosphate isomerase. An approach to the inhibition of bacterial lipopolysaccharide biosynthesis” (J Med Chem, 1984).
Values belong to the molecule of their own block, whether it stands above or below them. The source made the active and inactive calls. The rule behind the calls is not given here.

Columns and labels:
[1] = target: arabinose 5-phosphate isomerase (Escherichia coli) (UniProt P45395); experiment: Inhibitory activity against Arabinose-5-phosphate isomerase at a concentration of 12 mM; Not active.
[2] = system: arabinose 5-phosphate isomerase (Escherichia coli); experiment: Inhibitory activity against Arabinose-5-phosphate isomerase at a concentration of 1.5 mM; Not active.
[3] = system: arabinose 5-phosphate isomerase (Escherichia coli); experiment: Inhibitory activity against Arabinose-5-phosphate isomerase at a concentration of 6 mM
[4] = system: arabinose 5-phosphate isomerase (Escherichia coli); experiment: Inhibitory activity against Arabinose-5-phosphate isomerase at a concentration of 5 mM; NA = not active at 5
[5] = system: arabinose 5-phosphate isomerase (Escherichia coli); experiment: Inhibitory activity against Arabinose-5-phosphate isomerase at a concentration of 6 mM; Not active.
[6] = system: arabinose 5-phosphate isomerase (Escherichia coli); experiment: Inhibitory activity against Arabinose-5-phosphate isomerase at a concentration of 2 mM; Not active.
[7] = target: T1, Arabinose 5-phosphate isomerase KdsD (Salmonella typhimurium (strain LT2 / SGSC1412 / ATCC 700720), UniProt Q8ZLS1); experiment: Inhibitory activity against Arabinose-5-phosphate isomerase; Interfered.
T1 sequence (Q8ZLS1 whole entry): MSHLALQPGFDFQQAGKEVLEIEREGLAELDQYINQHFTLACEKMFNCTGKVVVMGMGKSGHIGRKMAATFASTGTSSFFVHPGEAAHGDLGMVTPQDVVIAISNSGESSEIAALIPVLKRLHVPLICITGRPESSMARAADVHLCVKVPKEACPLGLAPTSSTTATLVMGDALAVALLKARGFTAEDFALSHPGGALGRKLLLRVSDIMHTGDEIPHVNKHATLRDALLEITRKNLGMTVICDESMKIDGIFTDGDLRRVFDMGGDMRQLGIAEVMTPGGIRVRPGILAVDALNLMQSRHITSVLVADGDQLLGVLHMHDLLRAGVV
Outline: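 Isomerase from E. coli B cells, purified 50-fold. Inhibitor and enzyme were preincubated 2 min at 37 °C in 0.1 M histidine buffer, pH 7.5. The reaction was started with 10 mM (stock) D-arabinose 5-phosphate or D-ribulose 5-phosphate. It was stopped at 0, 3, 6, 9 and 12 min with cysteine HCl, then H2SO4. Ketose was read at 540 nm by carbazole colour (30 min, 37 °C).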

[8] = target: arabinose 5-phosphate isomerase (Escherichia coli) (UniProt P45395); experiment: Inhibitory activity against Arabinose-5-phosphate isomerase at a concentration of 3 mM; Not active.
[9] = system: arabinose 5-phosphate isomerase (Escherichia coli); experiment: Inhibitory activity against Arabinose-5-phosphate isomerase; Not active.
[10] = system: arabinose 5-phosphate isomerase (Escherichia coli); experiment: Inhibitory activity against Arabinose-5-phosphate isomerase; Unstable.
[11] = target: arabinose 5-phosphate isomerase (Escherichia coli) (UniProt P45395); experiment: Inhibitory activity against Arabinose-5-phosphate isomerase at a concentration of 2.4 mM; Not active.
[12] = system: arabinose 5-phosphate isomerase (Escherichia coli); experiment: Inhibitory activity against Arabinose-5-phosphate isomerase at a concentration of 5 mM; Not active.
[13] = compound: O=P(O)(O)OC[C@H]1O[C@@H](O)[C@@H](O)[C@@H]1O; experiment: Inhibitory activity against Arabinose-5-phosphate isomerase; details: Escherichia coli B

Chain of arabinose 5-phosphate isomerase (Escherichia coli) (UniProt P45395) (P45395 whole entry, looked up): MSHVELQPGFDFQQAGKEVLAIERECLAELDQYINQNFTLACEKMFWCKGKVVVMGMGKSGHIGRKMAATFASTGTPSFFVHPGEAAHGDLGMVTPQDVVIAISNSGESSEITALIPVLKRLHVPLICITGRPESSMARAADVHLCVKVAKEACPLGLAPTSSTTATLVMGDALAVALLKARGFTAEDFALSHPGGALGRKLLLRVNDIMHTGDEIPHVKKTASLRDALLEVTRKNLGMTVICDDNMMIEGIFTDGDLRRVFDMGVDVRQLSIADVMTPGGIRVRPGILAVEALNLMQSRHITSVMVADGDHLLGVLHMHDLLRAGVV

inhibition [1]: inactive
Molecule: NS(=O)(=O)OC[C@H]1OC(=O)[C@H](O)[C@@H]1O

inhibition [2]: inactive
Molecule: O=P(O)(O)OCC(O)C(O)CCO (stereo not given)

inhibition [3]: 12%
Molecule: O=C1O[C@H](CCl)[C@@H](O)[C@H]1O

inhibition [4]: inactive
Molecule: C[C@H]1OC(O)[C@H](O)[C@H]1O (stereo not given in full)

inhibition [5]: inactive
Molecule: O=P(O)(O)OCC1OC(O)C(O)C1OCc1ccccc1 (stereo not given)

inhibition [5]: inactive
Molecule: O=C1O[C@H](CO)[C@@H](O)[C@H]1O

inhibition [6]: inactive
Molecule: O=P(O)(O)OCC1OC(O)CC1O (stereo not given)

Molecule: O=[N+]([O-])OC[C@H]1O[C@H](O)[C@@H](O)[C@@H]1O
I 50 [7]: Interfered

inhibition [8]: inactive
Molecule: COC1C(COP(=O)(O)O)OC(O)C1O (stereo not given)

inhibition [9]: inactive
Molecule: O=C(O)C(=O)OC[C@H]1OC(=O)[C@H](O)[C@@H]1O

I 50 [10]: Unstable
Molecule: CC(=O)CC(=O)OC[C@H]1O[C@H](O)[C@@H](O)[C@@H]1O

inhibition [5]: inactive
inhibition [11]: inactive
Molecule: O=P(O)(O)OCC(O)C(O)C(O)C(O)CO (stereo not given)

inhibition [12]: inactive
Molecule: O=P(O)(O)OCC1OC(O)C(F)C1O (stereo not given)

B1: Arabinose 5-phosphate isomerase KdsD (Salmonella typhimurium (strain LT2 / SGSC1412 / ATCC 700720)), Q8ZLS1 (protein)
chain: MSHLALQPGFDFQQAGKEVLEIEREGLAELDQYINQHFTLACEKMFNCTGKVVVMGMGKSGHIGRKMAATFASTGTSSFFVHPGEAAHGDLGMVTPQDVVIAISNSGESSEIAALIPVLKRLHVPLICITGRPESSMARAADVHLCVKVPKEACPLGLAPTSSTTATLVMGDALAVALLKARGFTAEDFALSHPGGALGRKLLLRVSDIMHTGDEIPHVNKHATLRDALLEITRKNLGMTVICDESMKIDGIFTDGDLRRVFDMGGDMRQLGIAEVMTPGGIRVRPGILAVDALNLMQSRHITSVLVADGDQLLGVLHMHDLLRAGVV
Km [13]: 200 µM
